In ChEMBL document CHEMBL5338796, “Discovery of a Selective and Orally Bioavailable FGFR2 Degrader for Treating Gastric Cancer” (J Med Chem, 2023) one finds Vd, Activity and Emax data, which are given here for one compound.

Active and inactive are the calls of the source. No cut-off for these calls is given here.

The nature of data set [1]: Volume of distribution at steady state in mice at 3 mg/kg, iv measured at 0.083 to 24 hrs by LC-MS/MS analysis. The settings on record: mouse, in vivo, read-out: Vdss.
The subject of data set [2] is KATO III stomach cancer cell line. Briefly: Induction of cell cycle arrest in human KATO III stomach cancer cell line assessed as accumulation of cells at G0/G1 phase […] by flow cytometry analysis. The format is functional, cell-based. The method in brief:
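KATO III cells harvested with EDTA-free trypsin, fixed in cold 70% ethanol overnight at −20 °C, stained with DNA staining solution 30 min at room temperature, analysed by flow cytometry.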
A general note: Flow cytometry measures light scatter and fluorescence of single cells or particles in a stream.

Data set [3] can be described thus: Toxicity in BALB/c mouse xenografted with human SNU-16 cells assessed as tolerability at 20 mg/kg, po administered for 15 days and measured on day 2. The format is organism-based. The settings on record: in vivo, 48 h, time 2 day. Put shortly:
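Female BALB/c nude mice, 5 weeks old (20–22 g), carried subcutaneous SNU-16 xenografts in the right flank. Dosing began at mean tumor volume 50–100 mm3, after randomization by body weight, n = 5. Mice received 20 mg/kg/day by gavage in 0.5% CMC-Na, QD for 15 d, with vehicle controls. Body weight was measured every 2 days.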
For orientation: Xenograft models place foreign cells or tissue in a host animal.

For data set [4], the target named is Protein cereblon/Fibroblast growth factor receptor 2 (Homo sapiens, UniProt P21802+Q96SW2). Briefly: PROTAC activity at CRBN/FGFR2 in human KATO III stomach cancer cell line assessed as FGFR2 degradation by measuring maximum efficacy at 0.5 to 10000 nM measured for 6 hrs by Western blotting analysis relative to control. In kind it is cell-based. The settings on record: dose 0.5-10000 nM. The method in brief:
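KATO III cells treated for 6 h at the stated concentrations, added from 10 mM DMSO stocks (final DMSO below 0.5%). Cells were washed with PBS and lysed in 2× loading buffer, then run on SDS-PAGE and blotted to PVDF. Anti-FGFR2 was applied overnight at 4 °C, with ECL detection. FGFR2 was expressed as FGFR2/β-actin, normalized to DMSO-treated cells, from three independent biological experiments.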

Data set [5] concerns the target Fibroblast growth factor receptor (Homo sapiens) (UniProt P22607+P11362+P22455+P21802). The experiment in a line: Induction of FGFR degradation in human KATO III stomach cancer cell line assessed as reduction in FRS2 phosphorylation at 50 nM measured for 6 hrs. In kind it is cell-based. The method in brief:
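KATO III cells incubated 6 h with 50 nM compound, then stimulated with FGF1 for 10 min; pFGFR, pPLCγ1 (Tyr783) and pFRS2α immunoblotted.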

Data set [6] in a line: Toxicity in ICR mouse assessed as morphological changes in lung at 20 mg/kg, po measured for 30 days by hematoxyin-eosin staining based analysis. The format is organism-based. The settings on record: in vivo, 720 h, time 30 day. The method in brief:
(§1)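 ICR mice (n = 6) were dosed orally at 20 mg/kg/day for 30 days, alongside vehicle-treated controls. Mortality and clinical signs were checked daily. At the end, body and organ weights were recorded. Heart, liver, spleen, lung and kidney were examined by hematoxylin and eosin staining.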

A short description of data set [7]: Toxicity in ICR mouse assessed as morphological changes in kidney at 20 mg/kg, po measured for 30 days by hematoxyin-eosin staining based analysis. In kind it is organism-based. The settings on record: in vivo, 720 h, time 30 day. Put shortly: as §1

Sequence of Fibroblast growth factor receptor (Homo sapiens) (P11362 whole entry, looked up): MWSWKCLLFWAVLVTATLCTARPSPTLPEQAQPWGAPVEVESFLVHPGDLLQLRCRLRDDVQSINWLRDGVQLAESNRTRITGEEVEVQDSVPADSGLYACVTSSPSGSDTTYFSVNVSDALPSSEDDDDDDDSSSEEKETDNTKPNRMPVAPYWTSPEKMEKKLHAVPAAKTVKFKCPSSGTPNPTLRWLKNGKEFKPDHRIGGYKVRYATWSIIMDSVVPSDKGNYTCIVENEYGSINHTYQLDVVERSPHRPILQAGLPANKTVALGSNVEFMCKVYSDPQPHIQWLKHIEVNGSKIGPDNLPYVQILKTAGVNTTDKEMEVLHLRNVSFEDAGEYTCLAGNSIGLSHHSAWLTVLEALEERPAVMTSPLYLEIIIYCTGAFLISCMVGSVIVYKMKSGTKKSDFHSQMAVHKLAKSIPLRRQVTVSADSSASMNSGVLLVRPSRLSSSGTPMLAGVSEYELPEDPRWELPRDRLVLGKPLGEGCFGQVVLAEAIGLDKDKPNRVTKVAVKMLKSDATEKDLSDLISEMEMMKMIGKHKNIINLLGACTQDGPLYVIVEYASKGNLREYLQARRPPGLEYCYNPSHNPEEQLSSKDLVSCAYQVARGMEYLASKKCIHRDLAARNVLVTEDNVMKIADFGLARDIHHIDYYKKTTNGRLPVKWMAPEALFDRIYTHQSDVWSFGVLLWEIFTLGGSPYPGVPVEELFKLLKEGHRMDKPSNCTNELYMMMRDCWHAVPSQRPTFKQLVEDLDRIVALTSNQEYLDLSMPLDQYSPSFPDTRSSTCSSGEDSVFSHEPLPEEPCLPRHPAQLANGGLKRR
Sequence of Fibroblast growth factor receptor (Homo sapiens) (P21802 whole entry, looked up): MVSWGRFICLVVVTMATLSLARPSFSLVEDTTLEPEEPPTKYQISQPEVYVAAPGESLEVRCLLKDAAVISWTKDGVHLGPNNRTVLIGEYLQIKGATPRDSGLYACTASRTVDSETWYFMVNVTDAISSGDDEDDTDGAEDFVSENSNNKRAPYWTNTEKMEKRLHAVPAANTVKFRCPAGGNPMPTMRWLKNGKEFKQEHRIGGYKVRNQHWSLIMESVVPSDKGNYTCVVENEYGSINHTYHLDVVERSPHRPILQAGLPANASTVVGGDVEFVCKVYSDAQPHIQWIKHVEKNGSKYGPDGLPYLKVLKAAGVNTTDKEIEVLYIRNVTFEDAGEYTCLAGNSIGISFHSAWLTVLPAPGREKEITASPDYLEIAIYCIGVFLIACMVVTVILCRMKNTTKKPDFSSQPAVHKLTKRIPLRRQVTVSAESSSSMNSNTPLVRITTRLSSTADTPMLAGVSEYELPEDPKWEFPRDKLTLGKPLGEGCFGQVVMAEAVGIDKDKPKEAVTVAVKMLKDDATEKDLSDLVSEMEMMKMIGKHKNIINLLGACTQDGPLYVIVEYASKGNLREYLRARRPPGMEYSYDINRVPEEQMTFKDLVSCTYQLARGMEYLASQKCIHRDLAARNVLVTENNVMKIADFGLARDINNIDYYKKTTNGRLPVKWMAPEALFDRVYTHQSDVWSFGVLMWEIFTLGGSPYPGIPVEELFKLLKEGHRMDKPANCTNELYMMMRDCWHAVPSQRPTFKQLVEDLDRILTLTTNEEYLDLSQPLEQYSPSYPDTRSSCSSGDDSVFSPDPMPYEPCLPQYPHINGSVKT
Sequence of Fibroblast growth factor receptor (Homo sapiens) (P22455 whole entry, looked up): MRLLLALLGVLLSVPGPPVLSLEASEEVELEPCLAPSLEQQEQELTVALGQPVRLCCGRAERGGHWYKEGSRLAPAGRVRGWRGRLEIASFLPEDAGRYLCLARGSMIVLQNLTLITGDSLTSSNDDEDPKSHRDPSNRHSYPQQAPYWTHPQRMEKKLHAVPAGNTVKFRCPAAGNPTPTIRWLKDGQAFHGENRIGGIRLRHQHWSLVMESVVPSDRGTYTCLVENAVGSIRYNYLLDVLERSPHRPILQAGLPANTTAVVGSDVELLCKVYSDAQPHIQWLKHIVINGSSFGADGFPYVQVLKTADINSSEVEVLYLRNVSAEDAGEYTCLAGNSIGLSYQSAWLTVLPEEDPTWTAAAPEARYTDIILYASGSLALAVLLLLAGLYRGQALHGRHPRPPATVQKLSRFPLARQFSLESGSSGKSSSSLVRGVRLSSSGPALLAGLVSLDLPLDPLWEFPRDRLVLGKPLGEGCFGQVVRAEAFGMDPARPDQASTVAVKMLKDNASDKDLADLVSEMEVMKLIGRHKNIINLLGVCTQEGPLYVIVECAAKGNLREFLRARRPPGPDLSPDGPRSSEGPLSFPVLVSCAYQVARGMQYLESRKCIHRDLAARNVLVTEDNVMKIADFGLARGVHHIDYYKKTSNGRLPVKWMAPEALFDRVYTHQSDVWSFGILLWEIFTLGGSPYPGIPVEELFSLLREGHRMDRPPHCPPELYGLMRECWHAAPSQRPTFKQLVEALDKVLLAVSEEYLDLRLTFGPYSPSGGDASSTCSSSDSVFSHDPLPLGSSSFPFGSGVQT
Sequence of Fibroblast growth factor receptor (Homo sapiens) (P22607 whole entry, looked up): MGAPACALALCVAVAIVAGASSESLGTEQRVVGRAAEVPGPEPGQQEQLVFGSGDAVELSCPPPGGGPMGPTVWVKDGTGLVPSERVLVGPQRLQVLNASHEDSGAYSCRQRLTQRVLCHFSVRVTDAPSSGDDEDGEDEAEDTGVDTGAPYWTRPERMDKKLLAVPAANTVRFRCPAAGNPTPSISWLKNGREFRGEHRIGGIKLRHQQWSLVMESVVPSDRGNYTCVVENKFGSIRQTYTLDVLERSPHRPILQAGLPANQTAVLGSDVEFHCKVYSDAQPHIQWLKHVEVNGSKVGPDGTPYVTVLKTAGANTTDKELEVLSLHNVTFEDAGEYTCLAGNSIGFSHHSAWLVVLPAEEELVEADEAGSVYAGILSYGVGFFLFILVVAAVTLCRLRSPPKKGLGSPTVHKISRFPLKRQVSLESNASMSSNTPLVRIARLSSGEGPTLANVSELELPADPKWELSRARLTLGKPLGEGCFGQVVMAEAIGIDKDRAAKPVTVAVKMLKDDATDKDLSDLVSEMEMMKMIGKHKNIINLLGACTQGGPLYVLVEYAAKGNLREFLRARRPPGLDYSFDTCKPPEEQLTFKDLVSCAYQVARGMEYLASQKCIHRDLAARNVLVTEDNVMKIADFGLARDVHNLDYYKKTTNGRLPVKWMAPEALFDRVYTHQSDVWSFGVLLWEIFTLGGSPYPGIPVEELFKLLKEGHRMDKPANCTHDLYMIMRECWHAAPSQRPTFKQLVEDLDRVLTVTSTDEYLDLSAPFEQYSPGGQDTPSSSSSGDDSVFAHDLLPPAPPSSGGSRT
Sequence of Protein cereblon/Fibroblast growth factor receptor 2 (P21802 22-821 limits assumed): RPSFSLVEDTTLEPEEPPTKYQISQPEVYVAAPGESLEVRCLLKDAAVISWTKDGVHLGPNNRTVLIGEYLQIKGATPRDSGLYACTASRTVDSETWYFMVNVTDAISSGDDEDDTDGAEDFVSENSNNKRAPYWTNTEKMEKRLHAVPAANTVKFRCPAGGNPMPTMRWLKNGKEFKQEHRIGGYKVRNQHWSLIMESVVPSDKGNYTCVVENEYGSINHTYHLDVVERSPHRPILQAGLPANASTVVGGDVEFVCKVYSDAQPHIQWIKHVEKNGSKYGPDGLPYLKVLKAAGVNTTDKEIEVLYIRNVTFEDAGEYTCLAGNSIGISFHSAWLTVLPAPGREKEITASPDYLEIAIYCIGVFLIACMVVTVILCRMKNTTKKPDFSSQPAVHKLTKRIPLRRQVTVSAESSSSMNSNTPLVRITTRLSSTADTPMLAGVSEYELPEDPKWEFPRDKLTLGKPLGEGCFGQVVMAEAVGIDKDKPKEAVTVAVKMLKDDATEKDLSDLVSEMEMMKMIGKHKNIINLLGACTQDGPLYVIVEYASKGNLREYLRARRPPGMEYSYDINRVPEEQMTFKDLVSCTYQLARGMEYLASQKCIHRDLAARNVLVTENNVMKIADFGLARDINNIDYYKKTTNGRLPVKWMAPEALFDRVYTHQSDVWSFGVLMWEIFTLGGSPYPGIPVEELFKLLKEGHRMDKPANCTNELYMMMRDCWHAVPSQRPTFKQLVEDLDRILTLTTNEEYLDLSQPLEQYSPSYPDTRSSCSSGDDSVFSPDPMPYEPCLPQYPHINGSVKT
Sequence of Protein cereblon/Fibroblast growth factor receptor 2 (Q96SW2 whole entry partner): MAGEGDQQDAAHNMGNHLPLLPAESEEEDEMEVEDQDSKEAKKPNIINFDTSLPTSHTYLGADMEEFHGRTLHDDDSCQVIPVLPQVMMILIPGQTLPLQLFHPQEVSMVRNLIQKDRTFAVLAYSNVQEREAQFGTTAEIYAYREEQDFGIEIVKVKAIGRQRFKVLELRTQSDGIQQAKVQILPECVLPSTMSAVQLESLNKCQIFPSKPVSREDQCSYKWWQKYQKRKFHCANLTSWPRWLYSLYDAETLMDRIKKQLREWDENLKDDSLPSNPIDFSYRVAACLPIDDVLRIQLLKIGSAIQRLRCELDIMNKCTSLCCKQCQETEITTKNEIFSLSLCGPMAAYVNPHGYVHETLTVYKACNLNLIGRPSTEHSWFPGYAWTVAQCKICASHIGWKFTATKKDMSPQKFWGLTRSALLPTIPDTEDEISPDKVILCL

In the case of `COc1cc(OC)c(Cl)c(NC(=O)N(C)c2cc(Nc3ccc(N4CCN(C(=O)C5CCN(c6ccc7c(c6)C(=O)N(C6CCC(=O)NC6=O)C7=O)CC5)CC4)cc3)ncn2)c1Cl` (configuration not stated), the Vd in data set [1] came out at 6.23 L/kg. For the same compound, the result in data set [2] and in data set [5] was Active. For the same compound, the Activity result in data set [3], in data set [6] and in data set [7] was “Non-Toxic” in each case. The Emax in data set [4] was 80%.
